Results from ChEMBL document CHEMBL3868583, “6-Aryl substituted 4-(4-cyanomethyl) phenylamino quinazolines as a new class of isoform-selective PI3K-alpha inhibitors” (Eur J Med Chem, 2016).
Converted amounts (≈) assume the structure as drawn.

Columns and labels:
[1] = Thermodynamic equilibrium solubility of compound in PBS up to 300 ug after 4 hrs by UV absorbance method; type: physicochemical; details: read-out: Therm_solubility
How it was run: (§1)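 Methanol stock evaporated in wells to give 1–300 µg solid; 200 µl medium (water, PBS, SGF or SIF) added, shaken 300 rpm 4 h at 25 ± 1 °C, equilibrated overnight, centrifuged; supernatant UV absorbance at λmax; saturation point from concentration–absorbance curve; triplicate.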

[2] = Thermodynamic equilibrium solubility of compound in simulated intestinal fluid up to 300 ug after 4 hrs by UV absorbance method; type: ADME; details: read-out: Therm_solubility; how it was run: as §1
Mus musculus [3] = assay: Toxicity in Swiss mouse implanted with Swiss mouse EAT cells assessed as body weight at 15 mg/kg, ip administered for 1 to 9 days measured on day 13 (reference value: 24.1 g); type: organism-based; details: in vivo
[4] = Cytotoxicity against human MCF7 cells assessed as cell growth inhibition after 48 hrs by MTT assay; type: functional; details: MCF7, 48 h
How it was run: (§2)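 MTT assay: 3 × 10^3 cells/well seeded, compounds added after 24 h at final […], 48 h exposure. MTT (2.5 mg/mL in PBS) added, formazan dissolved in DMSO, absorbance 570 nm. Viability as % of untreated; three independent experiments, mean ± SD.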

Mus musculus [5] = assay: Toxicity in Swiss mouse implanted with Swiss mouse EAT cells assessed as body weight at 25 mg/kg, ip administered for 1 to 9 days measured on day 5 (reference value: 22.6 g); type: organism-based; details: in vivo
[6] = Efflux ratio of permeability in human Caco2 cells after 90 mins by LC-MS/MS analysis; type: ADME, cell-based; details: Caco-2
How it was run: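 Caco-2 monolayers grown 21 days (TEER >500). Compound in HBSS with 10 mM HEPES dosed to the apical chamber, and in a repeat run to the basolateral chamber. Both chambers sampled at 0 and 90 min at 37 °C. Analysis by LC-MS/MS.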

[7] = Cytotoxicity against HEK293 cells assessed as cell growth inhibition after 48 hrs by MTT assay; type: toxicity, cell-based; details: human
[8] = Cytotoxicity against human PC3 cells assessed as cell growth inhibition after 48 hrs by MTT assay; type: functional; details: PC-3, 48 h; how it was run: as §2
Mus musculus [9] = assay: Toxicity in Swiss mouse implanted with Swiss mouse EAT cells assessed as mortality at 15 mg/kg, ip administered for 1 to 9 days measured on day 9 and 13; type: organism-based; details: in vivo
How it was run: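 EAC cells harvested from 8–10-day ascitic Swiss mice; 1×10^7 cells injected intramuscularly into right thigh of Swiss male mice on day 0. Randomized next day: treated n=7, saline control n=10 (0.2 ml i.p.). Dosing i.p. days 1–9. […] Body weight and mortality tracked.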

[10] = Thermodynamic equilibrium solubility of compound in water up to 300 ug after 4 hrs by UV absorbance method; type: physicochemical; details: read-out: Therm_solubility; how it was run: as §1
[11] = Cytotoxicity against HGF cells assessed as cell growth inhibition after 48 hrs by MTT assay; type: toxicity, cell-based; details: human
[12] = Cytotoxicity against human FR2 cells assessed as cell growth inhibition after 48 hrs by MTT assay; type: toxicity, cell-based
[13] = Thermodynamic equilibrium solubility of compound in simulated gastric fluid up to 300 ug after 4 hrs by UV absorbance method; type: ADME; details: read-out: Therm_solubility; how it was run: as §1
PC-3 = assay: Induction of cell cycle arrest in human PC3 cells assessed as accumulation at subG1 phase after 24 hrs by propidium iodide-staining based FACS analysis; type: functional
How it was run: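 PC-3 cells exposed 24 h at indicated concentrations, pelleted, fixed overnight in ice-cold 70% ethanol at 4 °C, RNase 0.2 mg/mL at 37 °C 1 h, propidium iodide 10 µg/mL 30 min in dark; 10,000 events acquired (FL2-A vs FL2-W); DNA histograms modelled for apoptotic (sub-G1), G1, S and G2-M fractions.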

CYP3A4 = CYP3A4 (Homo sapiens, UniProt P08684); assay: Inhibition of human CYP3A4 at 10 uM after 10 mins by fluorescence assay; type: ADME
[14] = target: Phosphatidylinositol 4,5-bisphosphate 3-kinase catalytic subunit alpha isoform (Homo sapiens, UniProt P42336); assay: Inhibition of PI3Kalpha (unknown origin) using diC8 PIP2 as substrate at 0.5 uM after 80 mins by ADP-glo assay
[15] = Cytotoxicity against human HL60 cells assessed as cell growth inhibition after 48 hrs by MTT assay; type: functional; details: HL-60, 48 h; how it was run: as §2
CYP2C19 = CYP2C19 (Homo sapiens, UniProt P33261); assay: Inhibition of human CYP2C19 at 10 uM after 10 mins by fluorescence assay; type: ADME
CYP2C9 = CYP2C9 (Homo sapiens, UniProt P11712); assay: Inhibition of human CYP2C9 at 10 uM after 10 mins by fluorescence assay; type: ADME
CYP2D6 = CYP2D6 (Homo sapiens, UniProt P10635); assay: Inhibition of human CYP2D6 at 10 uM after 10 mins by fluorescence assay; type: ADME
[16] = Cytotoxicity against human A375 cells assessed as cell growth inhibition after 48 hrs by MTT assay; type: functional; details: A-375, 48 h; how it was run: as §2
Homo sapiens [17] = organism: Homo sapiens; assay: Selectivity ratio of IC50 for PI3Kgamma (unknown origin) to IC50 for PI3Kalpha (unknown origin)
MCF7 = assay: Induction of cell cycle arrest in human MCF7 cells assessed as accumulation at subG1 phase after 24 hrs by propidium iodide-staining based FACS analysis; type: functional
How it was run: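 MCF-7 or PC-3 cells treated at indicated concentrations for 24 h, pelleted, PBS-washed, fixed in ice-cold 70% ethanol overnight at 4 °C. RNase 0.2 mg/mL 1 h at 37 °C, propidium iodide 10 µg/mL 30 min dark. 10,000 events (FL2-A vs FL2-W) by flow cytometry; fractions in apoptosis/sub-G1, G1, S, G2-M.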

[18] = Cytotoxicity against human PANC1 cells assessed as cell growth inhibition after 48 hrs by MTT assay; type: functional; details: PANC-1, 48 h; how it was run: as §2
CYP1A2 = target: T1, CYP1A2 (Homo sapiens, UniProt P05177); assay: Inhibition of human CYP1A2 at 10 uM after 10 mins by fluorescence assay; type: ADME
T1 sequence (P05177 whole entry): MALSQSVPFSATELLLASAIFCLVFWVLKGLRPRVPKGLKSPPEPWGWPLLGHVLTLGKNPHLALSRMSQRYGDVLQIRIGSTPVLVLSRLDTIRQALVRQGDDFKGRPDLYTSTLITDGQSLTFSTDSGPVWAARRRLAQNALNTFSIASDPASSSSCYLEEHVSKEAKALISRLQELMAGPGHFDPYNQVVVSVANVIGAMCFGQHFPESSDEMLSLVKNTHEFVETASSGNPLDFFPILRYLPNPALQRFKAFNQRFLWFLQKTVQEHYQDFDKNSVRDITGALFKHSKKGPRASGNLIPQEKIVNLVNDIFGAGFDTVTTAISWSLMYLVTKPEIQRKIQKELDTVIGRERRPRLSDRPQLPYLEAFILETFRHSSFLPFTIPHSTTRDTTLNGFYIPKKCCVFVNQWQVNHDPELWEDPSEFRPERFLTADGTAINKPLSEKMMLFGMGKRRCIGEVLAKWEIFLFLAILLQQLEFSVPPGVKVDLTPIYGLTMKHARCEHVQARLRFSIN

Homo sapiens [19] = organism: Homo sapiens; assay: Selectivity ratio of IC50 for PI3Kbeta (unknown origin) to IC50 for PI3Kalpha (unknown origin)
Homo sapiens [20] = organism: Homo sapiens; assay: Selectivity ratio of IC50 for PI3Kdelta (unknown origin) to IC50 for PI3Kalpha (unknown origin)

Chain of CYP2C9 (P11712 whole entry): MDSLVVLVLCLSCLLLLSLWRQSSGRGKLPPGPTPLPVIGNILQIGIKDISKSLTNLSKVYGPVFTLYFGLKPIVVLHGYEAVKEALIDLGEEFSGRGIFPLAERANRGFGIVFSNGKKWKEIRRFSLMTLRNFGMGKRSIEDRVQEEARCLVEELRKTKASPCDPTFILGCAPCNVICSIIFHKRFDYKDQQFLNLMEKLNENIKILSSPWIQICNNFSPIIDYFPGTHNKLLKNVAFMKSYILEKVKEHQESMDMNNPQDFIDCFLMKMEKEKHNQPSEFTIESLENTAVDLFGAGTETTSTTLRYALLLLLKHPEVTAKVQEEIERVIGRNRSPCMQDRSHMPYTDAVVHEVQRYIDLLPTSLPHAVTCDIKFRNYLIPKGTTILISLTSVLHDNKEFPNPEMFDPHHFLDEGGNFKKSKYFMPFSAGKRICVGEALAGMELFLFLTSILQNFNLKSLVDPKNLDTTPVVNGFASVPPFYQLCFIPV
Chain of CYP3A4 (P08684 whole entry, canonical isoform): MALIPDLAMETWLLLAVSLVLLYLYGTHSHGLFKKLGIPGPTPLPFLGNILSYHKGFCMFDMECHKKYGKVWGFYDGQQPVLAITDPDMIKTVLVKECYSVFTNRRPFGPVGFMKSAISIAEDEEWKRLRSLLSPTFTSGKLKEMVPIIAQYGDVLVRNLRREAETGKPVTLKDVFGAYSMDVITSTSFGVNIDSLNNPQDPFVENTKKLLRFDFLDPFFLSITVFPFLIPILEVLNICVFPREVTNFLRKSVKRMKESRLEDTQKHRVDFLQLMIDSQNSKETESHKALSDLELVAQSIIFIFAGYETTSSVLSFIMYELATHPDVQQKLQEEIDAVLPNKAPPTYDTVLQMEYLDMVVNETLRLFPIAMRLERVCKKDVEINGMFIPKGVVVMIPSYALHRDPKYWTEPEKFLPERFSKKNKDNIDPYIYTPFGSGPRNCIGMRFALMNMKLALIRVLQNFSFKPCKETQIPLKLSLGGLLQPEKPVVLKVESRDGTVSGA
Chain of Phosphatidylinositol 4,5-bisphosphate 3-kinase catalytic subunit alpha isoform (P42336 whole entry, canonical isoform): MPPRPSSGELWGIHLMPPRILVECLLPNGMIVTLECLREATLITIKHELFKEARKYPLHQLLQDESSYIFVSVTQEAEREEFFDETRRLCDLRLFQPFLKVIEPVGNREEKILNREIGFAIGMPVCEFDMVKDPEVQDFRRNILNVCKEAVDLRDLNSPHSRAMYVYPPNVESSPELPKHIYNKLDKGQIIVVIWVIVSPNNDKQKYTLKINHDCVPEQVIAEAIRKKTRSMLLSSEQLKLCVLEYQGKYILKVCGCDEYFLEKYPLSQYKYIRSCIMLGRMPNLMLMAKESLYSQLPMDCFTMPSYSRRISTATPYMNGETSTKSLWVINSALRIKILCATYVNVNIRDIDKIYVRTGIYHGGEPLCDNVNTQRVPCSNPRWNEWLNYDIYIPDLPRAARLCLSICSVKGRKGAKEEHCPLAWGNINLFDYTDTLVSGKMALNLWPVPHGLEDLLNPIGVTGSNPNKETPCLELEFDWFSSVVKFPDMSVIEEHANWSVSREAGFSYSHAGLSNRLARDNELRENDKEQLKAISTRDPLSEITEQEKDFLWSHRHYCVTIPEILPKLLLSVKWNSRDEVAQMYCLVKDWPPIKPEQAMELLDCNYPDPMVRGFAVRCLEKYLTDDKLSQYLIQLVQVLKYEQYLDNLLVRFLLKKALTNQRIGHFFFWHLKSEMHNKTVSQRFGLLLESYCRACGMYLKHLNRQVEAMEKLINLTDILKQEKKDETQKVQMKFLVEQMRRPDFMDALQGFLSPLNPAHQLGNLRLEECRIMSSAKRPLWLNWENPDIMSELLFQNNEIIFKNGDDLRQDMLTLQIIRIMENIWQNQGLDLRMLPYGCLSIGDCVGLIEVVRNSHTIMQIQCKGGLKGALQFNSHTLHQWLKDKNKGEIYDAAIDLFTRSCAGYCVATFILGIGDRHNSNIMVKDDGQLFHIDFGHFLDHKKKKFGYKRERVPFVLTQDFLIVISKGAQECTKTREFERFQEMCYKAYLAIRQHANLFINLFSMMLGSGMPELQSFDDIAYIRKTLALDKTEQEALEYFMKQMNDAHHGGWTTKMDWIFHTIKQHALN
Chain of CYP2D6 (P10635 whole entry): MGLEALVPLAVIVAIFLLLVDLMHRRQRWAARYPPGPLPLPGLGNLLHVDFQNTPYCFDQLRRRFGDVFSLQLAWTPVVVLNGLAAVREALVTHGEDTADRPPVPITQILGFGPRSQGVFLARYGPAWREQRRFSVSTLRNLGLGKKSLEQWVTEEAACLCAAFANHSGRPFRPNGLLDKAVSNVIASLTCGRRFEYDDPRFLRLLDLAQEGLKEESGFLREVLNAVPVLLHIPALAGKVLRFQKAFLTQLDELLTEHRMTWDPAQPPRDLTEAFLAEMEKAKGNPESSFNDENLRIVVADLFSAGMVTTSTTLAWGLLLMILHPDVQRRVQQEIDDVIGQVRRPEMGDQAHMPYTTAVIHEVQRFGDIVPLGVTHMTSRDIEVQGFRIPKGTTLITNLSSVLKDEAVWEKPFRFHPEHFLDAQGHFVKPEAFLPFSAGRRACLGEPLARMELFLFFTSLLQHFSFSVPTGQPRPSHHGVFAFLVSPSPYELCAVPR
Chain of CYP2C19 (P33261 whole entry): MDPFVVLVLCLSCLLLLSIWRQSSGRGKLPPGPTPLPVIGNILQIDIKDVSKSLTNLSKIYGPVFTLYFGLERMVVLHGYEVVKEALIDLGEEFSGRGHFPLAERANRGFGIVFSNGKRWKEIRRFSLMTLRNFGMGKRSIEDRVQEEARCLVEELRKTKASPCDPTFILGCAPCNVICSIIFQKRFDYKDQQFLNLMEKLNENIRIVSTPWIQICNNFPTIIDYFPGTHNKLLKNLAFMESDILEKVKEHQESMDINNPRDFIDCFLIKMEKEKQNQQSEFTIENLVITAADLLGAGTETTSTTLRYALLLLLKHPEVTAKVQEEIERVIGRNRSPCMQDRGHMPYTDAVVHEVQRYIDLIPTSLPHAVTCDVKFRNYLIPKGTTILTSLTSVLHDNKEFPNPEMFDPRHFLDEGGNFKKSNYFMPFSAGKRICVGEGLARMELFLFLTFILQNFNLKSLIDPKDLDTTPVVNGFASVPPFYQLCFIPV

Structure (SMILES) | solubility thermodynamic at 4 h [1] [µg/mL] | solubility thermodynamic at 4 h [2] [µg/mL] | GI50 [4] [µM] | efflux ratio at 1.5 h [6] | GI50 at 48 h [7] [µM] | GI50 [8] [µM] | solubility thermodynamic at 4 h [10] [µg/mL] | GI50 at 48 h [11] [µM] | GI50 at 48 h [12] [µM] | solubility thermodynamic at 4 h [13] [µg/mL] | Activity (PC-3) | inhibition at 10 min, 10 µM (CYP3A4) [%] | inhibition [14] [%] | GI50 [15] [µM] | inhibition at 10 min, 10 µM (CYP2C19) [%] | inhibition at 10 min, 10 µM (CYP2C9) [%] | inhibition at 10 min, 10 µM (CYP2D6) [%] | GI50 [16] [µM] | Ratio IC50 (Homo sapiens [17]) | Activity (MCF7) | other results
N#CCc1ccc(Nc2ncnc3ccc(-c4ccc5[nH]ccc5c4)cc23)cc1 | 10 (≈ 26.6 µM) | 5 (≈ 13.3 µM) | 7 | 1.3 | > 50 | 24 | 10 (≈ 26.6 µM) | > 50 | > 50 | 80 (≈ 213 µM) | Dose-dependent effect | 51 | 47.5 | 18 | 10 | 88 | 29 | 31 | 3.7 | Dose-dependent effect | Activity (Mus musculus [3]): 22.57 g; Activity (Mus musculus [5]): 20.61 g; Activity (Mus musculus [9]): Non-Toxic; GI50 [18]: 16 µM; inhibition at 10 min, 10 µM (CYP1A2): 30%; Ratio IC50 (Homo sapiens [19]): > 49.7; Ratio IC50 (Homo sapiens [20]): > 49.7
N#CCc1ccc(Nc2ncnc3ccc(-c4cncc5ccccc45)cc23)cc1 | 1 (≈ 2.58 µM) | 1 (≈ 2.58 µM) | 12 | 1.2 | > 50 | 9 | 1 (≈ 2.58 µM) | > 50 | > 50 | 800 (≈ 2060 µM) | Dose-dependent effect | 27 | 48.8 | 10 | 34 | 87 | -35 | 12 | 56 | Dose-dependent effect | GI50 [18]: 9 µM; inhibition at 10 min, 10 µM (CYP1A2): 72%; Ratio IC50 (Homo sapiens [19]): > 133; Ratio IC50 (Homo sapiens [20]): 5.9
